Assay results published in ChEMBL document CHEMBL4308887, “Synthesis and biological evaluation of clovamide analogues with catechol functionality as potent Parkinson's disease agents in vitro and in vivo” (Bioorg Med Chem Lett, 2019).
Active and inactive are the calls of the source. No cut-off for these calls is given here.

How the values were obtained:
SH-SY5Y [1] = test: Protection against H2O2-induced apoptosis in human SH-SY5Y cells assessed as early apoptotic cells at 1 uM preincubated for 6 hrs followed by H2O2 addition and measured after 24 hrs by Annexin V-FITC/propidium iodide staining based flow cytometry (reference value: 6.6%); format: functional
[2] = Activation of PI3K/Akt/mTOR signaling in human SH-SY5Y cells assessed as up regulation of HO-1 expression at 10 uM after 24 hrs by Western blot analysis relative to control; format: cell-based
Method in brief: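 HO-1 western blot in SH-SY5Y cells incubated 24 h with 1 at 0.1, 1 or 10 μM, without H₂O₂. Band densitometry expressed as % of control. Mean ± S.E.M. from three independent experiments.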

SH-SY5Y [3] = test: Protection against H2O2-induced apoptosis in human SH-SY5Y cells assessed as decrease in ratio of Bax/Bcl2 expression preincubated for 6 hrs followed by H2O2 addition and measured after 24 hrs by Western blot analysis; format: functional, cell-based
Method in brief: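 Western blot of Bax, Bcl-2 and cleaved caspase-3 in SH-SY5Y after pretreatment (1, 10 μM) and 600 μM H₂O₂. β-actin internal standard; Bax/Bcl-2 ratio from densitometry. Mean ± S.E.M., three independent experiments.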

SH-SY5Y [4] = test: Protection against H2O2-induced mitochondrial dysfunction in human SH-SY5Y cells assessed as increase in mitochondrial membrane potential at 1 to 10 uM preincubated for 6 hrs followed by H2O2 addition and measured after 24 hrs by Rh123 staining based inverted microscopic analysis; format: functional, cell-based
Method in brief: (§1)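 ΔΨm examined by inverted fluorescence microscopy and flow cytometry after pretreatment (1, 10 μM) and 600 μM H₂O₂. Reported as % of control. Mean ± S.E.M., three independent experiments.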

SH-SY5Y [5] = test: Protection against H2O2-induced mitochondrial dysfunction in human SH-SY5Y cells assessed as mitochondrial membrane potential at 10 uM preincubated for 6 hrs followed by H2O2 addition and measured after 24 hrs by Rh123 staining based flow cytometry (reference value: 26.31 +/- 3.32%); format: functional; method in brief: as §1
[6] = Activation of PI3K/Akt/mTOR signaling in human SH-SY5Y cells assessed as up regulation of H2O2-induced HO-1 expression at 10 uM preincubated for 6 hrs followed by H2O2 addition and after 24 hrs in presence of MEK1/2 inhibitor U0126 by Western blot analysis; format: cell-based
Method in brief: (§2)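 SH-SY5Y cells preincubated 1 h with one inhibitor: SB203580 10 μM, LY294002 5 μM, U0126 10 μM, SP600125 5 μM or rapamycin 100 nM. Then 1 (10 μM) for 6 h, then 600 μM H₂O₂. HO-1 measured by western blot and densitometry. Mean ± S.E.M., three independent experiments.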

SH-SY5Y [7] = test: Protection against H2O2-induced apoptosis in human SH-SY5Y cells assessed as viable cells at 10 uM preincubated for 6 hrs followed by H2O2 addition and measured after 24 hrs by Annexin V-FITC/propidium iodide staining based flow cytometry (reference value: 12.4%); format: functional; conditions: read-out: Activity
SH-SY5Y [8] = test: Protection against H2O2-induced oxidative stress in human SH-SY5Y cells assessed as reduction in reactive oxygen species level preincubated for 6 hrs followed by H2O2 addition and measured after 24 hrs by DHE dye based inverted microscopic analysis; format: functional, cell-based
Mus musculus [9] = test: Anti-parkinson's activity in MPTP-induced C57Bl/6 mouse model of Parkinson's disease assessed as increase in tyrosine hydroxylase expression in striatum at 10 to 20 mg/kg, ig pretreated for 10 days followed by MPTP challenge measured 10 days post MPTP addition by Western blot analysis; format: functional, organism-based
Method in brief: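 Tissue taken 10 days after MPTP injection from mice dosed orally with 1 (10 or 20 mg/kg). TH in SNpc and striatum by western blot, and by DAB immunostaining. Three of the mice per group analysed. Mean ± S.D., n = 6 mice/group.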

[10] = MRT in Sprague-Dawley rat at 5 mg/kg, iv by LC-MS/MS analysis; format: ADME, organism-based; conditions: in vivo
Method in brief: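 Male Sprague–Dawley rats dosed with 1 at 5 mg/kg i.v. (vehicle 5% DMSO, 2% F68, 93% saline) or 25 mg/kg p.o. (0.5% methylcellulose with 1% Tween 80). Orbital blood sampled at 0.083–24 h, 12 time points. Plasma PK parameters derived. Mean ± SD, n = 3.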

SH-SY5Y [11] = test: Induction of mitochondrial dysfunction in non-stimulated human SH-SY5Y cells assessed as mitochondrial membrane potential at 10 uM measured after 6 hrs by Rh123 staining based flow cytometry (reference value: 97.6 %); format: cell-based
Mus musculus [12] = test: Anti-parkinson's activity in MPTP-induced C57Bl/6 mouse model of Parkinson's disease assessed as reduction in MDA level in substantia nigra administered intragastrically pretreated for 10 days followed by MPTP challenge measured 10 days post MPTP addition by thiobarbituric acid method; format: functional, organism-based
Method in brief: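 Striatum and SNpc from MPTP-treated mice dosed orally with 1 at 10 or 20 mg/kg. MDA level and SOD activity measured. Mean ± S.D., n = 6 mice/group.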

SH-SY5Y [13] = test: Induction of apoptosis in non-stimulated human SH-SY5Y cells assessed as necrotic cells at 10 uM measured after 6 hrs by Annexin V-FITC/propidium iodide staining based flow cytometry (reference value: 0.6%); format: cell-based
SH-SY5Y [14] = test: Protection against H2O2-induced oxidative stress in human SH-SY5Y cells assessed as reactive oxygen species level at 1 uM preincubated for 6 hrs followed by H2O2 addition and measured after 24 hrs by DHE dye based flow cytometry (reference value: 18.6%); format: functional
SH-SY5Y [15] = test: Protection against H2O2-induced apoptosis in human SH-SY5Y cells assessed as late apoptotic cells at 10 uM preincubated for 6 hrs followed by H2O2 addition and measured after 24 hrs by Annexin V-FITC/propidium iodide staining based flow cytometry (reference value: 3.5%); format: functional
[16] = Activation of PI3K/Akt/mTOR signaling in human SH-SY5Y cells assessed as up regulation of H2O2-induced HO-1 expression at 10 uM preincubated for 6 hrs followed by H2O2 addition and after 24 hrs in presence of PI3K/Akt/mTOR inhibitor rapamycin by Western blot analysis; format: cell-based; method in brief: as §2
[17] = Volume of distribution at steady state in Sprague-Dawley rat at 5 mg/kg, iv by LC-MS/MS analysis; format: ADME, organism-based; conditions: in vivo, read-out: Vdss
Method in brief: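 Male Sprague–Dawley rats (n = 3) dosed i.v. 5 mg/kg (5% DMSO, 2% F68, 93% saline) or p.o. 25 mg/kg (0.5% methylcellulose, 1% Tween 80). Orbital blood at 0.083–24 h (12 points). Plasma concentration–time profiles gave Cl, Vdss, AUC, T1/2, Tmax, Cmax, MRT and absolute F.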

[18] = Activation of PI3K/Akt/mTOR signaling in human SH-SY5Y cells assessed as increase in AKT phosphorylation after 5 to 360 mins by Western blot analysis; format: cell-based
Method in brief: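 SH-SY5Y cells, unstimulated, exposed to 1 for 5, 15, 30, 60, 120, 240 or 360 min. Phospho-AKT and phospho-mTOR measured by western blot, reported as p-AKT/t-AKT and p-mTOR/t-mTOR ratios after densitometry. Mean ± S.E.M. of three independent experiments.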

For COC(=O)[C@H](Cc1ccccc1)NC(=O)/C=C/c1ccc(O)c(O)c1 [N-CAFFEOYL-PHENYLALANINE METHYL ESTER], the Activity (SH-SY5Y [1]) was 6.3%, the Activity [2] was 206% and the Activity (SH-SY5Y [3]) was “Dose-dependent effect”. The Activity (SH-SY5Y [4]) was “Active”, the Activity (SH-SY5Y [5]) was 98.3% and the Activity [6] was “Active”. The viability at 10 µM (SH-SY5Y [7]) was 89.8%, the Activity (SH-SY5Y [8]) was “Dose-dependent effect” and the Activity (Mus musculus [9]) was “Active”. The MRT [10] was 1.45 h, the Activity (SH-SY5Y [11]) was 98.1% and the Activity (Mus musculus [12]) was “Dose-dependent effect”. The Activity (SH-SY5Y [13]) was 1.1%, the Activity (SH-SY5Y [14]) was 14% and the Activity (SH-SY5Y [15]) was 1.5%. The Activity [16] was “inactive”, the Vd [17] was 2.25 L/kg and the Activity [18] was “Active”.
